Source: ChEMBL document CHEMBL2384966, “Probes for narcotic receptor mediated phenomena. 47. Novel C4a- and N-substituted-1,2,3,4,4a,9a-hexahydrobenzofuro[2,3-c]pyridin-6-ols” (Bioorg Med Chem, 2013)
Activity calls are given as the source filed them. The calls are words filed in the database; no cut-off is given here.

Legend:
[1] = molecular target: T1, Delta-type opioid receptor (Homo sapiens, UniProt P41143); test: Binding affinity to delta opioid receptor (unknown origin)
[2] = molecular target: T2, Kappa-type opioid receptor (Homo sapiens, UniProt P41145); test: Binding affinity to kappa opioid receptor (unknown origin)
Mu-type opioid receptor [3] = molecular target: T3, Mu-type opioid receptor (Homo sapiens, UniProt P35372); test: Binding affinity to mu opioid receptor (unknown origin)
[4] = molecular target: T2, Kappa-type opioid receptor; test: Displacement of [3H]U69,593 from human recombinant kappa opioid receptor expressed in CHO cell membranes after 2 hrs by liquid scintillation counting analysis; format: cell-based
[5] = molecular target: T1, Delta-type opioid receptor; test: Displacement of [3H]DADLE from human recombinant delta opioid receptor expressed in CHO cell membranes after 2 hrs by liquid scintillation counting analysis
Summary of the method: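 Human DOR stably expressed in CHO cells; washed membranes (~30 µg protein/tube) incubated with ~2 nM [3H]DADLE and 10 drug concentrations in 50 mM Tris-HCl pH 7.4 with protease inhibitors, 2 h at 25 °C. Levallorphan defined nonspecific binding.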

Mu-type opioid receptor [6] = molecular target: T3, Mu-type opioid receptor; test: biochemical; format: cell-based, CHO
Homo sapiens [7] = organism: Homo sapiens; test: Selectivity ratio of Ki for human recombinant kappa opioid receptor to Ki for human recombinant delta opioid receptor
Homo sapiens [8] = organism: Homo sapiens; test: Selectivity ratio of Ki for human recombinant kappa opioid receptor to Ki for human recombinant mu opioid receptor
Homo sapiens [9] = organism: Homo sapiens; test: Selectivity ratio of Ki for human recombinant mu opioid receptor to Ki for human recombinant delta opioid receptor
[10] = molecular target: T1, Delta-type opioid receptor; test: Antagonist activity at human recombinant delta opioid receptor expressed in mouse/rat NG108-15 cell membranes assessed as inhibition of SNC80-induced [35S]GTPgammaS binding by liquid scintillation counting analysis; format: functional
[11] = molecular target: T1, Delta-type opioid receptor; test: Partial agonist activity at human recombinant delta opioid receptor expressed in mouse/rat NG108-15 cell membranes assessed as stimulation of [35S]GTPgammaS binding after 3 hrs by liquid scintillation counting analysis; format: functional
Summary of the method: (§1)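 DOR function measured in NG108-15 neuroblastoma-glioma membranes. Incubated with drug, GDP and 50 pM final [35S]GTPγS in 50 mM Tris-HCl pH 7.4, 100 mM NaCl, 10 mM MgCl2, 1 mM EDTA, 1 mM DTT, 0.1% BSA, 3 h at 25 °C. Unlabelled GTPγS defined nonspecific binding. Bound label collected on GF/B filters and scintillation counted; ED50 and Emax reported.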

[12] = molecular target: T1, Delta-type opioid receptor; test: Partial agonist activity at human recombinant delta opioid receptor expressed in mouse/rat NG108-15 cell membranes assessed as stimulation of [35S]GTPgammaS binding after 3 hrs by liquid scintillation counting analysis relative to SNC80; format: functional; summary of the method: as §1

T3 sequence (P35372 whole entry): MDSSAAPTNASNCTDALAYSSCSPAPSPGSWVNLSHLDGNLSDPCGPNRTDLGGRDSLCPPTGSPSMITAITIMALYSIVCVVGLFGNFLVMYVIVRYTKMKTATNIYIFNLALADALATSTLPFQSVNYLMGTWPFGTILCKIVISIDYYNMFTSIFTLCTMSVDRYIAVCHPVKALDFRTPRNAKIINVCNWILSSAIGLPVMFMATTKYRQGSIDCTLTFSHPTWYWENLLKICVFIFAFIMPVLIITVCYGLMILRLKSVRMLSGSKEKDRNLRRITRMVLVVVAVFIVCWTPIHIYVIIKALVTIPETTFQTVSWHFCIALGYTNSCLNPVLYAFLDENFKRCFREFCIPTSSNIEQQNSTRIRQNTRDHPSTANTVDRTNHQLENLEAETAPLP
T2 sequence (P41145 whole entry): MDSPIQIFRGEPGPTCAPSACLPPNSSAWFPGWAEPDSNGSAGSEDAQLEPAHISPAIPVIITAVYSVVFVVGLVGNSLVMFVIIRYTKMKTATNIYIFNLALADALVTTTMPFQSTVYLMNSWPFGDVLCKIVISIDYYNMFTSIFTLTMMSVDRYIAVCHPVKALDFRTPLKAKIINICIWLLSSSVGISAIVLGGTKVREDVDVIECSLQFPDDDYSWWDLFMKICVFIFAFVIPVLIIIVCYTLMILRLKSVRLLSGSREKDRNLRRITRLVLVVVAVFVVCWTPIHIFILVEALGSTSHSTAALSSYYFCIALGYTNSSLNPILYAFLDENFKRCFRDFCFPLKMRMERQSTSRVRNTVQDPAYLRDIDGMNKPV
T1 sequence (P41143 whole entry): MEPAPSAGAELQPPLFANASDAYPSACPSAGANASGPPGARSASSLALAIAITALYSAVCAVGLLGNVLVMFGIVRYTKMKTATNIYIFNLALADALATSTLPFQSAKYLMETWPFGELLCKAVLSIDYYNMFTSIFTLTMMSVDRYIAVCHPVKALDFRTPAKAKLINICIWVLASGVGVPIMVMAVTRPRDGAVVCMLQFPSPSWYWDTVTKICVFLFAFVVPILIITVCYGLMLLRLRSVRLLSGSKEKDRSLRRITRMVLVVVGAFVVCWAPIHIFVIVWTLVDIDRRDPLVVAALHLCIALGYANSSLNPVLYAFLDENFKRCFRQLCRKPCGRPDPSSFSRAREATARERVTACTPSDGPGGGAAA

Q: What does the source list for `CC[C@@]12CCN(CC3CC3)C[C@@H]1Oc1ccc(O)cc12`?
A: Ki [1]: 53 nM; Ki [2]: 34 nM; Ki (Mu-type opioid receptor [3]): 4 nM

Q: `CC[C@@]12CCN(CCc3ccccc3)C[C@@H]1Oc1ccc(O)cc12` was tested. Which Ki (Mu-type opioid receptor [3]) did it give?
A: 0.9 nM

Q: How did the Ki [4] turn out when `CN1CC[C@@]2(Cc3ccccc3)c3cc(O)ccc3O[C@H]2C1` (racemic) was run?
A: 2880 nM

Q: And the Ki [5]?
A: 64 nM

Q: And the Ki (Mu-type opioid receptor [6])?
A: 60 nM

Q: For `CN1CC[C@@]2(CCc3ccccc3)c3cc(O)ccc3O[C@H]2C1` (racemic), which Ki [4] is on record?
A: 3540 nM

Q: What about the Ki [5] of the same compound?
A: 551 nM

Q: What about the Ki (Mu-type opioid receptor [6]) of the same compound?
A: 66 nM

Q: With `CC[C@@]12CCN(C)C[C@@H]1Oc1ccc(O)cc12` (racemic) as the compound, how does the Ratio Ki (Homo sapiens [7]) read?
A: > 23

Q: What about the Ratio Ki (Homo sapiens [8]) of the same compound?
A: > 263

Q: What about the Ratio Ki (Homo sapiens [9]) of the same compound?
A: 0.09

Q: What about the Ki [4] of the same compound?
A: > 5000 nM

Q: What about the Ki [5] of the same compound?
A: 212 nM

Q: What about the Ki (Mu-type opioid receptor [6]) of the same compound?
A: 19 nM

Q: `CCCC[C@@]12CCN(C)C[C@@H]1Oc1ccc(O)cc12` (relative stereo) was tested. Which Ratio Ki (Homo sapiens [7]) did it give?
A: 9

Q: And the Ratio Ki (Homo sapiens [8])?
A: 20

Q: What about the Ratio Ki (Homo sapiens [9]) of the same compound?
A: 0.5

Q: Which results are given for `CN1CC[C@@]2(C)c3cc(O)ccc3O[C@H]2C1` (relative stereo)?
A: Ratio Ki (Homo sapiens [7]): > 0.4; Ratio Ki (Homo sapiens [8]): > 10; Ratio Ki (Homo sapiens [9]): 0.04

Q: Which Ke [10] does the source give for `CN1CC[C@@]2(CCCCCc3ccccc3)c3cc(O)ccc3O[C@H]2C1` (relative stereo) here?
A: > 200 nM

Q: What about the Ratio Ki (Homo sapiens [7]) of the same compound?
A: 0.95

Q: What about the Ratio Ki (Homo sapiens [8]) of the same compound?
A: 3

Q: And the Ratio Ki (Homo sapiens [9])?
A: 0.4

Q: Which Ratio Ki (Homo sapiens [7]) does the source give for `CN1CC[C@@]2(CCc3ccc(F)cc3)c3cc(O)ccc3O[C@H]2C1` (relative stereo) here?
A: 22

Q: And the Ratio Ki (Homo sapiens [8])?
A: 17

Q: What about the Ratio Ki (Homo sapiens [9]) of the same compound?
A: 1.3

Q: For `CN1CC[C@@]2(CCc3ccccc3F)c3cc(O)ccc3O[C@H]2C1` (relative stereo), which Ke [10] is on record?
A: 29 nM

Q: `Oc1ccc2c(c1)[C@]1(CCc3ccccc3)CCN(CC3CC3)C[C@@H]1O2` (relative stereo) was tested. Which ED50 [11] did it give?
A: inactive

Q: Which Ke [10] does the source give for `Oc1ccc2c(c1)[C@]1(CCc3ccccc3)CCN(CCc3ccc(C(F)(F)F)cc3)C[C@@H]1O2` (relative stereo) here?
A: 827 nM

Q: And the Emax [12]?
A: 46%

Q: For `Oc1ccc2c(c1)[C@]1(CCc3ccccc3)CCN(CCc3ccc(F)cc3)C[C@@H]1O2` (relative stereo), which Ke [10] is on record?
A: 213 nM

Q: And the Emax [12]?
A: 29%

Q: `Oc1ccc2c(c1)[C@]1(CCc3ccccc3)CCN(CCc3cccc(C(F)(F)F)c3)C[C@@H]1O2` (relative stereo) was tested. Which Ke [10] did it give?
A: 455 nM

Q: For `Oc1ccc2c(c1)[C@]1(CCc3ccccc3)CCN(CCc3ccccc3)C[C@@H]1O2` (relative stereo), which Ke [10] is on record?
A: 258 nM

Q: And the Emax [12]?
A: 29%

Q: With `Oc1ccc2c(c1)[C@]1(CCc3ccccc3)CCN(CCc3ccccc3C(F)(F)F)C[C@@H]1O2` (relative stereo) as the compound, how does the Ratio Ki (Homo sapiens [7]) read?
A: 14

Q: What about the Ratio Ki (Homo sapiens [8]) of the same compound?
A: 11

Q: What about the Ratio Ki (Homo sapiens [9]) of the same compound?
A: 1.3

Q: With `Oc1ccc2c(c1)[C@]1(CCc3ccccc3)CCN(CCc3ccccc3F)C[C@@H]1O2` (relative stereo) as the compound, how does the Ke [10] read?
A: 37 nM

Q: And the ED50 [11]?
A: inactive
